Most compounds without a hit are left out; they make up all but 3.7% or so of the library.
EP2 mod = modulates human prostaglandin E2 receptor EP2 signaling | AID 940 | induction, % at 25 µM | 260,000 tested, 0.83% active | EP2-expressing cells, cAMP HTRF FRET, PGE2 co-stimulation;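 active = compounds whose cAMP rise, as percent of the full-agonist control response, exceeds 60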;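 also: rat C6 glioma line stably carrying human EP2 under a CMV promoter; the protocol text gives 20 µM as final concentration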
CHO parental Ca = signal in parental CHO cells, OX1R antagonist counter-screen | parental CHO-K1, ATP-induced calcium, Fluo-8 fluorescence | inhibition, % at 5.6 µM | 330,000 tested, 0.63% active | AID 463079;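 active = inhibition above that plate's mean sample inhibition plus 3 SD, cut at about 26% in these data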
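Material – parental CHO cells · Reagent – ATP stimulus · Compound – single nominal dose of 5.6 µM per compound · Detection – Fluo-8 fluorescence · Read-out basis – percent inhibition of calcium signal · Controls – ATP-challenged DMSO wells low, unchallenged DMSO wells high · Repeats – no replicates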
OX1R antag-1 = OX1R (human) antagonism; O43613; OX1R-expressing cells, FRET antagonist read-out; inhibition, % at 6.6 µM; 330,000 tested, 1.8% active; AID 485270; in the data active = inhibition mostly above about 38%, no sharp cut-off; inactive = mostly below about 40%
Target sequence (O43613 whole entry, looked up): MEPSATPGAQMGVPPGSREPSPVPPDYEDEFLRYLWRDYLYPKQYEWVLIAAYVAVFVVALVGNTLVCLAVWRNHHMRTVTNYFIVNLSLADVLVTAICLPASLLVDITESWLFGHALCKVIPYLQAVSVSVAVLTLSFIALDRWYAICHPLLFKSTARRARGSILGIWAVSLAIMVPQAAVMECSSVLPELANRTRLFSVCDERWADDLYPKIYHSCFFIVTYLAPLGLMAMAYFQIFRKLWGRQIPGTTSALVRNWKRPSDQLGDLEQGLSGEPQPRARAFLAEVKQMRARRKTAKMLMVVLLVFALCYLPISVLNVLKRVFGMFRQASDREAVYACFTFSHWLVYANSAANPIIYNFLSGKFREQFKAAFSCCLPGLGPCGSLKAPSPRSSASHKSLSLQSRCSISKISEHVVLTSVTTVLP
OX1R antag-2 = antagonists of human orexin 1 receptor; O43613; CHO/OX1R cells, Fluo-8 calcium fluorescence, orexin A; inhibition, % at 5 µM; 330,000 tested, 0.43% active;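 active = inhibition above its plate's threshold, mean inhibition of all tested compounds on the plate plus 3 SD, cut at about 37% in these data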
EP2 antag = EP2 receptor (human) inhibition; inhibition, % at 25 µM; C6 glioma cells expressing human EP2, cAMP TR-FRET; cells stimulated with saturating PGE2; AID 1422; 260,000 tested, 0.52% active;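 active = percent inhibition above 40 after rounding to a whole number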;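 also: rat C6 glioma host cells with rolipram phosphodiesterase inhibitor present; the protocol text gives 20 µM as final concentration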
GPR7 antagonist = antagonists of human GPR7 (neuropeptides B/W receptor 1) | P48145 | GPR7-expressing cells, fluorescence antagonist assay | inhibition, % at 4.4 µM | 290,000 tested, 1.1% active | AID 1861; in the data active = inhibition above about 16%, passing the limit was not always enough;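 also: cells stimulated with the agonist NPW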
OX1R Ca confirm = OX1R (human) antagonism, confirmed. shares compounds with OX1R antag-2. CHO/OX1R cells, orexin A calcium Fluo-8 fluorescence. inhibition, % at 5 µM. 1,100 tested, 38% active. AID 492963; in the data active = inhibition above about 29%
CHO Ca triplic = counter-screen for OX1R antagonists: effect in parental CHO cells | shares compounds with OX1R antag-2 | parental CHO-K1, ATP-induced calcium, Fluo-8 fluorescence | inhibition, % at 5.6 µM | 1,100 tested, 9.3% active;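 active = inhibition above a per-plate limit, the mean inhibition of that plate's test compounds plus 3 SD, cut at about 25% in these data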
OX1R HTRF conf = OX1R (human) antagonism, HTRF confirmed. inhibition, % at 6.6 µM. 1,800 tested, 49% active. AID 492964. shares compounds with OX1R antag-1. OX1R-expressing cells, HTRF antagonist assay; in the data active = inhibition above about 55%;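 also: CHO cells expressing OX1R stimulated with orexin A at about EC80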
CHO-K1 HTRF = counter-screen: parental CHO-K1 HTRF response; shares compounds with OX1R antag-1; parental CHO-K1 cells, HTRF counterscreen; inhibition, % at 6.6 µM; 1,800 tested, 48% active; in the data active = inhibition above about 17%
Of the large screens only hits and unclear results are named; the others gave an inactive call (follow-up assays come after a bar, where shown).

CN(C)c1nc(N)nc(CSc2nc3cc(Cl)ccc3o2)n1	none | OX1R Ca confirm inactive | CHO Ca triplic inactive
O=[N+]([O-])c1ccc(/C=N\NS(=O)(=O)c2ccc(F)cc2)o1	none (no result: EP2 mod, EP2 antag) | OX1R Ca confirm inactive | CHO Ca triplic inactive
Cc1cc(O)cc2c(=O)c3ccccc3sc12	OX1R antag-1 86, OX1R antag-2 52 | OX1R Ca confirm 56 | CHO Ca triplic inactive | OX1R HTRF conf 92 | CHO-K1 HTRF inactive
Cc1ccccc1N(CC(=O)NC1CCCC1)C(=O)c1oc(C(C)(C)C)cc1C	OX1R antag-1 93 | OX1R Ca confirm 57 | CHO Ca triplic inactive | OX1R HTRF conf 86 | CHO-K1 HTRF inactive
COc1ccc(OCC(=O)Nc2cccc3cccnc23)cc1	OX1R antag-1 87 | OX1R Ca confirm inactive | CHO Ca triplic inactive | OX1R HTRF conf inactive | CHO-K1 HTRF inactive
Nc1cc(=O)[nH]c(SCC(=O)NC2CCCc3ccccc32)n1 (stereo unspecified)	none
COc1cc(C(=O)OCC(=O)N2c3ccccc3NC(=O)C2(C)C)ccc1OCC(C)C	OX1R antag-1 56 (no result: EP2 mod, EP2 antag, GPR7 antagonist) | OX1R Ca confirm inactive | CHO Ca triplic inactive | OX1R HTRF conf 56 | CHO-K1 HTRF inactive
Cn1c2ccc(Cl)cc2c2nc3ccccc3nc21	OX1R antag-1 91 | OX1R Ca confirm 40 | CHO Ca triplic inactive | OX1R HTRF conf 92 | CHO-K1 HTRF inactive
N#Cc1nc(COc2ccccc2Cl)oc1N1CCCC1	none
COc1ccc(CN(CC(O)COCc2ccccc2)S(=O)(=O)c2ccccc2Br)cc1OC (stereo unspecified)	OX1R antag-1 46, OX1R antag-2 55 (no result: EP2 mod, EP2 antag, GPR7 antagonist) | OX1R Ca confirm inactive | CHO Ca triplic inactive | OX1R HTRF conf 68 | CHO-K1 HTRF inactive
CC(C)c1ccc(CNC(=O)C2CCCN2S(=O)(=O)c2ccccc2)cc1 (stereo unspecified)	none (no result: EP2 mod, EP2 antag)
CC(C)(CNC(=O)c1ccc([N+](=O)[O-])c(Cl)c1)CNC(=O)c1ccc([N+](=O)[O-])c(Cl)c1	OX1R antag-1 85, OX1R antag-2 41 | OX1R Ca confirm inactive | CHO Ca triplic inactive | OX1R HTRF conf inactive | CHO-K1 HTRF 18
CCn1c(Cn2nnc(-c3ccccc3)n2)nnc1SCC(=O)Nc1ccccc1	OX1R antag-1 50 | OX1R Ca confirm inactive | CHO Ca triplic inactive | OX1R HTRF conf 56 | CHO-K1 HTRF inactive
Cc1ccn2cc(C(=O)Nc3ccc4c(c3)OCCO4)nc2c1	OX1R antag-1 88 | OX1R Ca confirm inactive | CHO Ca triplic inactive | OX1R HTRF conf 74 | CHO-K1 HTRF inactive
O=C(NCc1ccco1)NC(=O)c1csc([N+](=O)[O-])c1	none
COc1ccccc1OCC(=O)c1[nH]c(C)c(C(C)=O)c1C	OX1R antag-1 82 | OX1R Ca confirm 30 | CHO Ca triplic 26 | OX1R HTRF conf inactive | CHO-K1 HTRF 27
COc1ccc(C(=O)c2ccc(N(C)C)cc2)c(OC)c1	none
COc1ccc(-c2sc3ccc(OC)cc3c2-c2ccc(OCCN3CCOCC3)cc2)cc1	none (no result: EP2 mod, EP2 antag, GPR7 antagonist)
CCOc1ccc2nc(NC(=O)C3CCCN(S(=O)(=O)c4cccs4)C3)sc2c1 (stereo unspecified)	OX1R antag-1 84, OX1R antag-2 52 | OX1R Ca confirm 36 | CHO Ca triplic inactive | OX1R HTRF conf 62 | CHO-K1 HTRF inactive

Screens (PubChem)
